Measurements pooled from the literature.
Each line is one published result; the experiments were not run side by side.
Target: STE20/SPS1-related proline-alanine-rich protein kinase (STK39, Homo sapiens, UniProt Q9UEW8)

c1cnn2ncc(-c3ccnc(N4CCC45COC5)n3)c2c1 — remaining binding (binding; 1 µM): 41%
FC(F)(F)Oc1cccc(-c2cnc3ccc(-c4ccncc4)nn23)c1 — remaining binding (binding, competition with immobilised ligand; 5 µM): 83%
COc1ncc2cc3ccccc3nc2c1C#N — remaining binding (cell-free assay, competition with immobilised ligand; 5 µM): 100%
F[C@@H]1CCN(c2nccc(-c3cnn4ncccc34)n2)C1 — remaining binding (binding; 1 µM): 57%
C[C@@H](c1ccc(-n2cnc3c(N)ncnc32)cc1)N1CCc2nn(C)c(Cc3ccccc3)c2C1=O — remaining binding (binding, competition with immobilised ligand; 0.1 µM): 84%
CN(C)c1ncnc(-c2ccc3nc(Nc4cc(CN5CCN(C(=O)CC(F)(F)F)CC5)ccn4)[nH]c3c2)c1Cl — remaining binding (cell-free assay, competition with immobilised ligand; 1 µM): 69%
N[C@@H]1CCN(c2nccc(-c3cnn4ncccc34)n2)C1 — remaining binding (binding; 1 µM): 100%
Nc1ncc2c(n1)-c1c([nH]c3ccc(C#CC4CC4)cc13)CCCC2 — remaining binding (binding, competition with immobilised ligand; 1 µM): 53%
O=C(c1ccc(Nc2ncc(Cl)c(-c3ccc(Cl)s3)n2)cc1)N1CCC(N2CCCC2)CC1 — remaining binding (binding, competition with immobilised ligand; 1 µM): 48%
O=C(Nc1c[nH]nc1C(=O)NC1CCNCC1)c1cc(F)cc(F)c1 — remaining binding (binding, competition with immobilised ligand; 1 µM): 67%
O=C1NC(c2ccccn2)Sc2ccccc21 (stereo not drawn) — remaining binding (cell-free assay, competition with immobilised ligand; 1 µM): 89%
O=C(c1ccc(Nc2nccc(-c3cc4ccccc4s3)n2)cc1)N1CCC(N2CCCC2)CC1 — remaining binding (binding, competition with immobilised ligand; 1 µM): 85%
Cc1cnn2ncc(-c3ccnc(N(C)C)n3)c2c1 — remaining binding (binding; 1 µM): 100%
FC(F)(F)c1ccc2c(c1)nc(-c1cccnc1)n2C1CC1 — remaining binding (cell-free assay, competition with immobilised ligand; 1 µM): 100%
COc1cnc(Nc2cccc(S(N)(=O)=O)c2)nc1N1CCN(c2ccccc2)C(=O)C1 — remaining binding (binding, competition with immobilised ligand; 1 µM): 99%
Cn1nc(C(F)(F)F)cc1-c1cnc(N2CCc3cc(S(=O)(=O)Nc4c(F)cc(Cl)cc4F)cc(N4CCCC4=O)c32)nc1 — remaining binding (cell-free assay, competition with immobilised ligand; 1 µM): 91%
CN(C)c1ncc(F)c(-c2cnn3ncccc23)n1 — remaining binding (binding; 1 µM): 74%
O=C(Nc1cccnn1)N1CCC(=Cc2cccc(Oc3ccc(C(F)(F)F)cn3)c2)CC1 — remaining binding (cell-free assay, competition with immobilised ligand; 1 µM): 100%
O=C(NCCCN1CCOCC1)c1ccc(Nc2ncc(Cl)c(-c3ccc(Cl)s3)n2)cc1 — remaining binding (binding, competition with immobilised ligand; 1 µM): 54%
C[C@H]1CCN(c2nccc(-c3cnn4ncccc34)n2)C1 — remaining binding (binding; 1 µM): 62%
O=C(NCc1ncc(C(F)(F)F)cc1Cl)c1ccc2c(c1)C1(CCS(=O)(=O)CC1)[C@H](C1CC1)N2S(=O)(=O)c1ccc(F)cc1 — remaining binding (cell-free assay, competition with immobilised ligand; 1 µM): 84%
